According to ChEMBL document CHEMBL3351639, “Fluorinated analogues of marsanidine, a highly α2-AR/imidazoline I1 binding site-selective hypotensive agent. Synthesis and biological activities” (Eur J Med Chem, 2014):

Tests used:
[1] = target: T1, Alpha-2A adrenergic receptor (Homo sapiens, UniProt P08913); assay: Displacement of [3H]RS-79948-197 from human alpha2A adrenoceptor expressed in CHO-K1 cells after 45 mins by liquid scintillation counting; format: cell-based
T1 sequence (P08913 whole entry): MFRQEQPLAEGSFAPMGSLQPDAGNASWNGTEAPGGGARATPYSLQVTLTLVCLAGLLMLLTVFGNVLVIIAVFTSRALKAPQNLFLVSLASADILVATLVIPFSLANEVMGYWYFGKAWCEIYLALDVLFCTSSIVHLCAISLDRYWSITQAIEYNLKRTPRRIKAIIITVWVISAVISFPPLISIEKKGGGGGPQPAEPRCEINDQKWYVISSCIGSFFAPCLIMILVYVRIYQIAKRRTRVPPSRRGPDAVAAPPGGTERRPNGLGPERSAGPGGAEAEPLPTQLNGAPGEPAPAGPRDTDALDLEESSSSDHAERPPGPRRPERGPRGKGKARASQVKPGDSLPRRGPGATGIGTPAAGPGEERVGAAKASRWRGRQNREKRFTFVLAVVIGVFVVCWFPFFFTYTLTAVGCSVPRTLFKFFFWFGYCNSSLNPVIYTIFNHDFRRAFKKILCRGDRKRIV
Procedure, shortened: (§1)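 Membranes from CHO-K1 cells stably expressing each human α2-AR subtype (6–10 µg protein). Used 0.2 nM [3H]RS-79948-197 and 8 serial dilutions of competitor in 50 mM potassium phosphate, pH 7.4. Non-specific binding defined with 100 µM oxymetazoline. Filtration, then scintillation counting. Run in duplicate, at least 3 repeats. One-site nonlinear fit; IC50 converted to Ki by Cheng-Prusoff.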

[2] = target: T2, Alpha-2C adrenergic receptor (Homo sapiens, UniProt P18825); assay: Displacement of [3H]RS-79948-197 from human alpha2C adrenoceptor expressed in CHO-K1 cells after 45 mins by liquid scintillation counting; format: cell-based; procedure, shortened: as §1
T2 sequence (P18825 whole entry): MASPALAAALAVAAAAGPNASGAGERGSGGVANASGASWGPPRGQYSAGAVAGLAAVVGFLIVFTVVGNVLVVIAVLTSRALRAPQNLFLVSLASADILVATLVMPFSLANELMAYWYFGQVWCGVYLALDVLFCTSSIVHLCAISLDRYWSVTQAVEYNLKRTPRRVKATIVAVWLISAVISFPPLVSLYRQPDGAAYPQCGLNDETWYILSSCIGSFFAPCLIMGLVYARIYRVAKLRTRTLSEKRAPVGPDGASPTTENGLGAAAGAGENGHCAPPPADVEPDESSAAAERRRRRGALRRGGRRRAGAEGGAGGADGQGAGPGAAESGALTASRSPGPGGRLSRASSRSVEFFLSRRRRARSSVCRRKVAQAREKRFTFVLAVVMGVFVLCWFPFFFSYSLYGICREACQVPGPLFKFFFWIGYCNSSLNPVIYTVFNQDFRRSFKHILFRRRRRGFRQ

[3] = target: T1, Alpha-2A adrenergic receptor; assay: Agonist activity at human alpha2A adrenoceptor expressed in CHO-K1 cells after 30 mins by [35S]GTPgammaS binding assay; format: functional, cell-based
Procedure, shortened: (§2)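 Membranes from CHO cells stably expressing human α2A-AR (5 µg protein) were incubated with 7 or 8 serial dilutions of compound and 0.1 nM [35S]GTPγS. Buffer: 25 mM Tris, 1 mM EDTA, 5 mM MgCl2, 20 mM NaCl, 1 µM GDP, 1 mM DTT, 30 µM ascorbic acid, pH 7.4. Incubation 30 min at RT, then vacuum filtration and scintillation counting. Run in duplicate, at least 3 repeats.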

[4] = target: T3, Alpha-2A adrenergic receptor (Homo sapiens) (UniProt P08913); assay: Intrinsic activity at human alpha2A adrenoceptor expressed in CHO-K1 cells after 30 mins by [35S]GTPgammaS binding assay relative to norepinephrine; format: functional, cell-based; procedure, shortened: as §2
T3 sequence (whole entry): T1 sequence (P08913 whole entry)

Row | Structure (SMILES) | Ki [1] [nM] | Ki [2] [nM] | EC50 [3] [nM] | Intrinsic activity [4] [%]
1 | Fc1cccc2cnn(N=C3NCCN3)c12 | 65 | 1200 | 200 | 18
2 | Fc1ccc2cnn(N=C3NCCN3)c2c1 | 33 | 600 | 38.9 | 5.2
